Results of several laboratories.
Each line is one published result; the experiments were not run side by side.
Target: Serine/threonine-protein kinase Nek11 (NEK11, Homo sapiens, UniProt Q8NG66)
One construct used (Q8NG66 1-645): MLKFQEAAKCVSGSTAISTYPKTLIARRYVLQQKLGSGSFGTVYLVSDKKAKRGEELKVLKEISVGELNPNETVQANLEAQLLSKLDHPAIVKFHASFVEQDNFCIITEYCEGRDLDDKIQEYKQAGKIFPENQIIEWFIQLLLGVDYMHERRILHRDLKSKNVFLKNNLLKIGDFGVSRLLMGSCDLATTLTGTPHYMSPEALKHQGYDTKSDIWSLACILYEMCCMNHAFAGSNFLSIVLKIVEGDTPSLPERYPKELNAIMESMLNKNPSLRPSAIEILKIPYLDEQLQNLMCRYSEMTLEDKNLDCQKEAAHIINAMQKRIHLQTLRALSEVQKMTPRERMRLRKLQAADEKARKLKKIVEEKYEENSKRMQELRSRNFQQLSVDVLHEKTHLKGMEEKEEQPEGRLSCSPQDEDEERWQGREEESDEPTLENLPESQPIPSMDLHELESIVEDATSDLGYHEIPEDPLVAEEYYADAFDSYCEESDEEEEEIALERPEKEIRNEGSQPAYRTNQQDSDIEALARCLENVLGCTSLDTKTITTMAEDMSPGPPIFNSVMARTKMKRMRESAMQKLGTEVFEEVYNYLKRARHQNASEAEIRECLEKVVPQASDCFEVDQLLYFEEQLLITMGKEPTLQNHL

| SMILES | assay | setting | endpoint | value |
| --- | --- | --- | --- | --- |
| Cc1ccc(Nc2nccc(N(C)c3ccc4c(C)n(C)nc4c3)n2)cc1S(N)(=O)=O | enzyme activity, inhibitor | 0.3 µM | inhibition | -9% |
| COc1cc(-c2cn(C3CCc4c(F)cccc4N(CC(F)(F)F)C3=O)nn2)ccc1-n1cnc(C)c1 (centres unmarked) | cell-free assay, competition with immobilised ligand | 1 µM | remaining binding | 100% |
| CCN(CC)c1ccc(C2=NNC(=O)CC2C)cc1[N+](=O)[O-] (centres unmarked) | enzyme activity, inhibitor | 10 µM | remaining activity | 114% |
| O=C1NC(=O)c2cc(Nc3ccc(F)cc3)c(Nc3ccc(F)cc3)cc21 | cell-free assay | 0.5 µM | remaining signal | 103% |
| CC(C)(C)c1nc2c(s1)c1nc(N)ncc1c1ccc(NS(=O)(=O)c3c(F)cccc3F)c(F)c12 | enzyme activity, inhibitor, radiometric | 1 µM | remaining activity | 60% |
| CC(C)(O)[C@H]1CC[C@H](Nc2ccc3ncc(-c4cccc(C(F)(F)F)c4)n3n2)CC1 | enzyme activity, inhibitor | 1 µM | remaining activity | 120% |
| O=C(Nc1cnn(-c2csc(C(=O)NC3COC3)c2)c1)Nc1c(F)cccc1Cl | enzyme activity, inhibitor | 5 µM | remaining activity | 89.5% |
| O=C1Nc2ccc(Cl)cc2C1=Cc1cc(Cl)c(O)c(Cl)c1 | cell-free assay | 0.5 µM | remaining signal | 104% |
| Cc1sc(C(=O)NC2COC2)cc1-n1cc(NC(=O)Nc2c(F)cccc2Cl)cn1 | enzyme activity, inhibitor | 10 µM | remaining activity | 70% |
| Cc1cc(NC(=O)c2cccc3cc(-c4cccc5[nH]nc(N)c45)ccc23)ccc1F | enzyme activity, inhibitor | 0.1 µM | activity vs control | 91% |
| Cc1c(NC(=O)c2cc(C(N)=O)nc3cc(F)ccc23)c(C(F)(F)F)nn1Cc1ccc(C#N)cc1 | cell-free assay, competition with immobilised ligand | 1 µM | remaining binding | 100% |
| COc1cc2ncnc(Nc3ccc(F)c(Cl)c3)c2cc1OCCCN1CCOCC1 | cell-free assay | 0.5 µM | remaining signal | 109% |
| CC(=O)N1CCC(c2ccc(C(=O)NC(=N)N)cc2C(F)(F)F)CC1 | cell-free assay, competition with immobilised ligand | 1 µM | remaining binding | 100% |
| CNC(=O)c1cc(Oc2ccc(NC(=O)Nc3ccc(Cl)c(C(F)(F)F)c3)cc2)ccn1 | enzyme activity, inhibitor | 10 µM | inhibition | 28% |
| CN1CCN(c2cnc3c(C4CCN(C(=O)c5ccc(OC(F)(F)F)cc5N)CC4)ncnc3c2)CC1 | cell-free assay, competition with immobilised ligand | 1 µM | remaining binding | 100% |
| CCN(CC)CCNC(=O)c1c(C)[nH]c(/C=C2\C(=O)Nc3ccc(F)cc32)c1C | enzyme activity, inhibitor | 10 µM | inhibition | 46% |
| CN([C@@H]1CCc2c(CC(=O)O)c3ccccc3n2C1)S(=O)(=O)c1ccc(F)cc1 | cell-free assay, competition with immobilised ligand | 1 µM | remaining binding | 100% |
| Clc1ccc(Nc2nnc(Cc3ccncc3)c3ccccc23)cc1 | cell-free assay | 0.5 µM | remaining signal | 87% |
| CS(=O)(=O)N1CCCC(NC(=O)[C@H](CCC2CCCCC2)NC(=O)c2ccc(CNc3ncnc4c3nnn4-c3ccccc3)cc2)C1 (some centres unmarked) | cell-free assay, competition with immobilised ligand | 0.1 µM | remaining binding | 100% |
| CCCOc1ccc(OC)c(F)c1C(=O)c1ccc(C(=O)N[C@@H]2CNC[C@H]2NC(=O)c2ccc3[nH]ncc3c2)cc1 | enzyme activity, inhibitor | 10 µM | remaining activity | 45% |
